Rev-erbA mod – modulates human Rev-erb alpha binding to DNA. actives 0.79% (n = 370,000). P20393. Rev-erbα–FITC-DNA binding, fluorescence polarization, 90 min. AID 1259318. activity, % at 10 µM;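 active = activity above about 14%, limit read from the data; passing the limit was not always enough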;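 also: 0% = DMSO wells with 35 nM protein and 100% = DMSO wells with 750 nM protein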
NR2E3 ag-1 – NR2E3 (human) agonism; Q9Y5X4; GST-NR2E3/biotin-RetCOR TR-FRET, 1536-well; inhibition of corepressor binding, % at 4.78 µM; actives 0.12% (n = 320,000);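 active = percent inhibition above the cutoff of mean plus 3 SD of all tested compounds, set per screening campaign, cut at about 20% in these data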;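 also: 0% = DMSO wells and 100% = biotin wells as full block of FRET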
Target sequence (Q9Y5X4 whole entry, looked up): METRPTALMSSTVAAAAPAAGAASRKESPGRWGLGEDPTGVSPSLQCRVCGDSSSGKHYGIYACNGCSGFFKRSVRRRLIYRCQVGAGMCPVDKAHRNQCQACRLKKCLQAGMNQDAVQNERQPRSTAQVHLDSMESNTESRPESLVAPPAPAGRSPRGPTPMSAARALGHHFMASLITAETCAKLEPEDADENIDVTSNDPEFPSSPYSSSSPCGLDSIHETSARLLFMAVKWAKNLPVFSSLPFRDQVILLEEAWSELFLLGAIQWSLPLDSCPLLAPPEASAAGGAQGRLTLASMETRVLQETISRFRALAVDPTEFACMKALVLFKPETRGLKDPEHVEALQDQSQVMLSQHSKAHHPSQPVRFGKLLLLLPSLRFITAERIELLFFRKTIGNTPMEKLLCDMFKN
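system = GST-tagged NR2E3 plus biotinylated RetCOR corepressor | input = 1.35 nM GST-NR2E3 | also added = 7 nM biotin-RetCOR | schedule = 5 h incubation at 4 °C | measured by = TR-FRET with europium anti-GST and streptavidin-D2, 340 nm excitation | read-out = percent loss of FRET ratio relative to control wells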
PG9 binder – PG9 antibody binding by small molecule. TR-FRET gp120-PG9 antibody binding. inhibition, % at 6.7 µM. actives 0.43% (n = 360,000). AID 624416; in the data active = inhibition above about 8.5%
NR2E3 ag-2 – activates human NR2E3 receptor | Q9Y5X4 | CHO-S Gal4-NCOR/VP16-NR2E3 two-hybrid, luciferase | inhibition of corepressor binding, % at 3.98 µM | actives 0.35% (n = 360,000) | AID 602229;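 active = inhibition above the mean of all tested compounds plus 3 SD, cut at about 70% in these data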;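 also: 0% = DMSO with NR2E3 transfected cells and 100% = cells lacking NR2E3 construct; higher means lower luciferase signal from less NR2E3 corepressor binding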
GalR3 antag – blocks the human galanin receptor 3. O60755. HEK293 GalR3-CNG cAMP membrane potential fluorescence; galR3 body fused to GalR1 C-terminus. inhibition, % at 3 µM. actives 0.44% (n = 360,000). AID 651719;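 active = inhibition above the screen-wide average plus 3 SD, cut at about 13% in these data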;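 also: forskolin and galanin both at EC90 stimulate the cells; cAMP rise reported by CNG channel membrane potential dye signal; 0% = forskolin plus galanin with DMSO and 100% = forskolin alone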
NR2E3 ag confirm – NR2E3 agonism confirmed in two-hybrid assay. shares compounds with NR2E3 ag-2. CHO-S mammalian two-hybrid NR2E3-NCOR, luciferase luminescence. inhibition, % at 3.98 µM. actives 51% (n = 2,300). AID 624378;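 active = average inhibition above a cutoff equal to the mean inhibition of all tested compounds plus one SD, cut at about 70% in these data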;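 also: 0% = DMSO in NR2E3 cells and 100% = DMSO in cells lacking NR2E3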
VP16 counter – reduces GAL4-VP16 reporter signal in NR2E3 counterscreen; shares compounds with NR2E3 ag-2; CHO-S GAL4-VP16 luciferase reporter, luminescence; inhibition, % at 3.98 µM; actives 29% (n = 2,300); AID 624379;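 active = mean inhibition above a cutoff equal to the average over all tested compounds plus one standard deviation, cut at about 70% in these data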;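 also: luciferase from a UAS reporter driven by GAL4-VP16 transactivation; 0% = DMSO with VP16-transfected cells and 100% = DMSO with cells lacking VP16; higher means less reporter light so more repression of VP16 activity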
* hit, by the source's call; x = no result shown. Rows were chosen to be rich in hits. Some 1.8% of all compounds tested hit in one or more screens of this group.

SMILES	Rev-erbA mod	NR2E3 ag-1	PG9 binder	NR2E3 ag-2	GalR3 antag	NR2E3 ag confirm	VP16 counter
CCc1nnc(NC(=O)c2ccc(S(=O)(=O)N(CC(C)C)CC(C)C)cc2)o1	-1	-1	0	103*	1	99*	39
CC(C)CC(=O)N[C@H](C(=O)NC(C(=O)NC(CC(C)C)[C@@H](O)CC(=O)N[C@@H](C)C(=O)N[C@@H](CC(C)C)[C@@H](O)CC(=O)O)C(C)C)C(C)C (some centres undefined)	-2	x	x	x	x	x	x
CC(=O)Oc1ccccc1/C=C/c1nc2ccccc2c(=O)o1	-1	-1	-4	-67	-11	x	x
CSc1ccc(COC(=O)c2cc([N+](=O)[O-])ccc2N2CCOCC2)cc1	0	-1	-1	61	-5	12	27
CC(C)c1ccc(CC(=O)N2CCC2(C)C(=O)Nc2cccc(C#N)c2)cc1 (centres undefined)	0	x	0	52	-6	17	30
O=C(CSc1nnc(COc2ccccc2)n1-c1ccc(Cl)cc1)Nc1ccccc1-c1ccccc1	1	x	x	x	x	x	x
Cc1ccccc1Oc1nc(-c2ccccn2)nc2ccccc12	6	-2	0	66	-8	27	29
CN(C)CC(=O)N[C@@H]1C[C@@H]2O[C@@H](CO)CC[C@@H]2O[C@@H]1CCc1ccc(C#Cc2ccccc2)cc1	-5	x	x	x	x	x	x
COc1ccc(Cn2cc(COC(=O)N3CCOCC3)nn2)cc1	-2	x	x	x	x	x	x
C=CC[C@]1(O)C(=O)N(c2ccccc2)c2ccccc21	3	x	x	x	x	x	x
O=S(=O)(Nc1nc(-c2ccccc2)cs1)c1cccc(C(F)(F)F)c1	-7	0	0	71*	-8	88*	76*
C=C1C(=O)C23C(O)C1CCC2C12CCCC(C)(COC(C)=O)C1C(O)C3(O)OC2 (centres undefined)	7	x	1	91*	1	-6	-34
C[C@@H]1OC(c2ccccc2)N(C)[C@H]2C[C@H]3c4[nH]c5cccc(-c6ccccc6)c5c4CCN3C[C@@H]12 (some centres undefined)	1	x	x	x	x	x	x
Cc1cnc(NC(=O)C2CC(=O)N(c3ccc4c(c3)OCCO4)C2)s1 (centres undefined)	3	x	-1	55	-4	75*	25
Cc1ccnc(NC(=O)CCCOc2cc(=O)n(C)c3ccccc23)c1	5	1	-1	58	-8	73*	28
O=C1CCC[C@H]2C[C@H](NCc3ccco3)CC[C@]23CCCN13	1	x	x	x	x	x	x
N#C/C(=C\C1=C(N2CCOCC2)C(=C\c2ccc(Cl)cc2)/CC1)C(=O)Nc1ccccc1F	9	4	2	-6	-3	x	x
CNc1nc(NCc2ccc(C)cc2C)c2sccc2n1	-10	x	0	50	-10	28	28
CC(C)Cn1c(SC(C)C(=O)Nc2ccc3c(c2)OCCO3)nc2ccccc2c1=O (centres undefined)	-3	x	0	-31	-4	x	x
COCCCN1C(=O)c2ccc(C(=O)OCC(=O)NCCc3ccccc3)cc2C1=O	2	1	-2	21	-5	x	x
Cc1ccc([C@H]2C(C(=O)O)=C[C@@H](CC3CCCC3)N2S(=O)(=O)c2ccc(C)cc2)cc1	6	x	1	-4	-4	x	x
Cc1ccc(S(=O)(=O)N2CCCC(C(=O)NCCN3CCC(Cc4ccccc4)CC3)C2)cc1 (centres undefined)	-7	x	x	x	x	x	x
CCOC(=O)c1c(NC(=O)/C=C/C(=O)O)sc(C)c1-c1ccc(C(C)(C)C)cc1	-1	0	1	53	-4	51	8
O=C(O)CCCN1CCC(O[C@@H](c2ccc(Cl)cc2)c2ccccn2)CC1	-11	x	x	x	x	x	x
O=C(NCCCSc1ccccc1)c1cc(Cl)ccc1O	1	x	-2	78*	-4	99*	87*
SMILES	Rev-erbA mod	NR2E3 ag-1	PG9 binder	NR2E3 ag-2	GalR3 antag	NR2E3 ag confirm	VP16 counter
Cc1ccc(NC(=O)NC2CC(=O)N(c3ccc4c(c3)OCCO4)C2)cc1C (centres undefined)	2	-3	1	54	-1	32	6
Cc1cc(-c2ccc(C)c(S(=O)(=O)NCCCN3CCN(c4ccccc4F)CC3)c2)on1	-3	4	-1	62	-7	76*	68
Cn1nnnc1Sc1ncnc2scc(-c3ccccc3)c12	4	0	0	63	2	-18	10
O=C(NCCCn1ccnc1)c1cc(-c2cccnc2)nc2ccc(Br)cc12	-1	5	6	-3	-3	x	x
CC(C)[C@H]1/C(=C/C2CC2)N2C(=O)C[C@@H](c3ccccc3)N=C2N1Cc1ccc2c(c1)OCO2	11	x	x	x	x	x	x
COC(=O)CSc1nnc(-c2ccccc2OC)o1	-3	3	-1	-5	-8	x	x
COCc1[nH]nc2c1C(c1ccccc1)N(Cc1ccccc1)C2=O (centres undefined)	0	x	0	x	-1	x	x
COc1cccc(CNC(=O)CN2CCCc3ccccc32)c1OC	-8	x	x	x	x	x	x
CC(C)[C@H](NC(=O)C1CCCC1)C(=O)N1CCC[C@H]1C(=O)NCCc1ccccc1Cl	0	x	-2	x	-3	x	x
COC(=O)c1c(C)oc2ccc(N(C(=O)c3ccncc3)S(=O)(=O)c3ccc4ccccc4c3)cc12	-2	-5	-2	89*	-12	97*	87*
CCCn1cc(SCC(=O)NCC2CCCO2)c2ccccc21 (centres undefined)	-2	1	-1	2	x	x	x
Cc1c(C(=O)N2CCCCC2)oc2ccc(S(=O)(=O)N3CC(C)CC(C)C3)cc12 (centres undefined)	x	-6	x	77*	x	73*	63
COC(=O)[C@H]1C[C@@]2(CC=C(C)C)c3ccccc3N(C(=O)OC(C)(C)C)[C@H]2N1C(=O)OC(C)(C)C	-5	x	x	x	x	x	x
Cc1[nH]nc(S(=O)CC(=O)O)c1[N+](=O)[O-] (centres undefined)	-1	4	-2	59	0	1	-7
Cc1ccc(C(=O)N/N=C/c2ccc([N+](=O)[O-])s2)cc1	-4	-4	-3	69	0	-3	68
C=C(C(=O)c1ccccc1)C(NC(C)(C)C)c1ccccc1 (centres undefined)	-1	x	1	92*	-5	78*	29
CCc1ccc(/C=C/C(=O)c2c(C)cc(C)[nH]c2=O)cc1	-5	0	2	33	7	x	x
COc1cccc(N2CCN(C(=O)c3ccc(CS(=O)c4ccccc4C)o3)CC2)c1 (centres undefined)	1	-3	-1	17	2	x	x
O=C(CCCN1C(=O)C(=Cc2ccc3c(c2)OCO3)SC1=S)Nc1ccc(C(=O)O)c(O)c1	-4	x	-4	50	-6	8	66
CCc1[nH]nc(C(=O)NC2CCCc3c2cnn3-c2cc(C)cc(C)c2)c1C (centres undefined)	-3	2	0	61	3	54	-8
